{"source": "paper PMC9482816", "about": "(Journal of medicinal chemistry, 2022)", "key": {"[1]": {"system": "H3K9me2 level in MDA-MB-231 cells", "test": "Western blot analysis for H3K9me2 in MDA-MB-231 cells", "type": "cell-based", "conditions": "0.2, 1, or 5 μM for 24, 48, or 72 h"}, "[2]": {"system": "H3K9me2 level in K562 cells", "test": "Western blot analysis for H3K9me2 in K562 cells", "type": "cell-based", "conditions": "treated for 48 h"}, "[3]": {"biological_target": "T1, G9a (Homo sapiens, UniProt Q96KQ7)", "T1 sequence (Q96KQ7 913-1193)": "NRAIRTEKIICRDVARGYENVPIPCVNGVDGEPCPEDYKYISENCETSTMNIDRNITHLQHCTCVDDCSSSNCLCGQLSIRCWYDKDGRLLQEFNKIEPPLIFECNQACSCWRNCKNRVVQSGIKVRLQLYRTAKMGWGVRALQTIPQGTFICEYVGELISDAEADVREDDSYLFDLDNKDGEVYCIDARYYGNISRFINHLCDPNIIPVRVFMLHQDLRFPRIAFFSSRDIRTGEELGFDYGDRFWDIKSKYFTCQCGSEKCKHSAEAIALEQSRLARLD", "test": "Mass spectrometry based analysis of G9a-inhibitor adduct formation", "type": "binding", "conditions": "for covalent modification of G9a (MS-based analysis, in words): after 1 h of incubation", "how_it_was_run": "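Purified human G9a catalytic domain (residues 913–1193), 5 μM in 50 mM Tris-HCl pH 7.5, 150 mM NaCl, incubated 1 h at room temperature with 50 μM test compound or DMSO. Intact protein analysed by electrospray LC/TOF mass spectrometry. Protein–inhibitor adduct quantified from the mass shift over unmodified G9a (34 314 Da).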"}, "[4]": {"biological_target": "T2, G9a (Homo sapiens, UniProt Q96KQ7)", "T2 sequence (Q96KQ7 1-1210)": "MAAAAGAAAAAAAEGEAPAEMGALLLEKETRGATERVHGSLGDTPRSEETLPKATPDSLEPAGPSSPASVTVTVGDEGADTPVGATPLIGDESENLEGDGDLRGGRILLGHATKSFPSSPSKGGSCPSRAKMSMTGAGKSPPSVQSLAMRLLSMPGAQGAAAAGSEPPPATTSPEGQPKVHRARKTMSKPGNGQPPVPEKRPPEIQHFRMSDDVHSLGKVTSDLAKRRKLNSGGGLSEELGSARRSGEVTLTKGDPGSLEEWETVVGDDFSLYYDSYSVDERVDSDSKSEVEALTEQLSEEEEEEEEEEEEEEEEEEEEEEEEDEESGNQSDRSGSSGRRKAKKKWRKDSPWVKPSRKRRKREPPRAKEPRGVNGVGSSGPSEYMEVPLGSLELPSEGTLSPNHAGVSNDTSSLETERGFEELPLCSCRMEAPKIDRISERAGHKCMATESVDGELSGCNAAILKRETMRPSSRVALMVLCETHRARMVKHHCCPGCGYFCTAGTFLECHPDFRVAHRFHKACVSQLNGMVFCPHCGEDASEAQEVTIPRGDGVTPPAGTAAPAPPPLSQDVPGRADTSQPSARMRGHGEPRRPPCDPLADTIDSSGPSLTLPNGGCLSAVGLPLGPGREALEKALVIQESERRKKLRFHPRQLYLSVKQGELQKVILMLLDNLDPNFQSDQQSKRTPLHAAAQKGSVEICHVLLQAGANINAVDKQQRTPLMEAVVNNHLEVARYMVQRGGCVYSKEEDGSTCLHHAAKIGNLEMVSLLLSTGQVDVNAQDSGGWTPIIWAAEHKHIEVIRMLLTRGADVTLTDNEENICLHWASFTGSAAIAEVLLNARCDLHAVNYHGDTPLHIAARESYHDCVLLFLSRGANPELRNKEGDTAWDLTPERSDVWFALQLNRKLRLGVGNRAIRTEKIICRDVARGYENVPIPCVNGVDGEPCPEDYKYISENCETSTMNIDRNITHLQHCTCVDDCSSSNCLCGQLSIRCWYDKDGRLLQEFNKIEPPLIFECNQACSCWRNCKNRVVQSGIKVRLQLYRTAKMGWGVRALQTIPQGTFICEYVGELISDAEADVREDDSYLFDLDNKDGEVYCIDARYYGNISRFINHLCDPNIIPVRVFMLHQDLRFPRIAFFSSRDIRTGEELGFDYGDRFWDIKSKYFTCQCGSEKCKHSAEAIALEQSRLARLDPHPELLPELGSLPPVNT", "test": "Radioactivity-based scintillation proximity biochemical assay, G9a", "conditions": "preincubation 5, 15, 45 min", "how_it_was_run": "(§1)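 Tritiated methyl transfer from SAM to H3 peptide, read by scintillation proximity. Enzymes are recombinant human catalytic domains: G9a (913–1193) and GLP (982–1266), each at 5 nM. Substrate is H3 peptide at 0.05 μM and SAM cofactor at 1 μM. Test compound is preincubated with enzyme for 5, 15 or 45 min. Run by a contract lab in four replicates.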"}, "[5]": {"system": "MDA-MB-231 cells", "test": "Cytotoxicity assay", "type": "cell-based", "conditions": "3 days, CCK-8 (Figure S2)", "how_it_was_run": "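MDA-MB-231 cells are seeded at 1 × 10^4 cells per well and exposed to test compound at various concentrations for 3 days. Viability is read with CCK-8 following the kit protocol. Values are plotted from triplicate experiments.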"}, "[6]": {"system": "21 other methyltransferases (PKMTs and PRMTs)", "test": "Selectivity assays against other methyltransferases", "type": "biochemical", "conditions": "compound at 1 μM; any of the 21 enzymes", "how_it_was_run": "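Radioactivity-based scintillation proximity format that follows transfer of the 3H-labelled methyl group from SAM to substrate. Test compound at 1 μM, run in duplicate against each methyltransferase. Inhibition expressed as percentage of control enzyme activity.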"}, "[7]": {"biological_target": "T3, GLP (Homo sapiens, UniProt Q9H9B1)", "T3 sequence (Q9H9B1 1-1298)": "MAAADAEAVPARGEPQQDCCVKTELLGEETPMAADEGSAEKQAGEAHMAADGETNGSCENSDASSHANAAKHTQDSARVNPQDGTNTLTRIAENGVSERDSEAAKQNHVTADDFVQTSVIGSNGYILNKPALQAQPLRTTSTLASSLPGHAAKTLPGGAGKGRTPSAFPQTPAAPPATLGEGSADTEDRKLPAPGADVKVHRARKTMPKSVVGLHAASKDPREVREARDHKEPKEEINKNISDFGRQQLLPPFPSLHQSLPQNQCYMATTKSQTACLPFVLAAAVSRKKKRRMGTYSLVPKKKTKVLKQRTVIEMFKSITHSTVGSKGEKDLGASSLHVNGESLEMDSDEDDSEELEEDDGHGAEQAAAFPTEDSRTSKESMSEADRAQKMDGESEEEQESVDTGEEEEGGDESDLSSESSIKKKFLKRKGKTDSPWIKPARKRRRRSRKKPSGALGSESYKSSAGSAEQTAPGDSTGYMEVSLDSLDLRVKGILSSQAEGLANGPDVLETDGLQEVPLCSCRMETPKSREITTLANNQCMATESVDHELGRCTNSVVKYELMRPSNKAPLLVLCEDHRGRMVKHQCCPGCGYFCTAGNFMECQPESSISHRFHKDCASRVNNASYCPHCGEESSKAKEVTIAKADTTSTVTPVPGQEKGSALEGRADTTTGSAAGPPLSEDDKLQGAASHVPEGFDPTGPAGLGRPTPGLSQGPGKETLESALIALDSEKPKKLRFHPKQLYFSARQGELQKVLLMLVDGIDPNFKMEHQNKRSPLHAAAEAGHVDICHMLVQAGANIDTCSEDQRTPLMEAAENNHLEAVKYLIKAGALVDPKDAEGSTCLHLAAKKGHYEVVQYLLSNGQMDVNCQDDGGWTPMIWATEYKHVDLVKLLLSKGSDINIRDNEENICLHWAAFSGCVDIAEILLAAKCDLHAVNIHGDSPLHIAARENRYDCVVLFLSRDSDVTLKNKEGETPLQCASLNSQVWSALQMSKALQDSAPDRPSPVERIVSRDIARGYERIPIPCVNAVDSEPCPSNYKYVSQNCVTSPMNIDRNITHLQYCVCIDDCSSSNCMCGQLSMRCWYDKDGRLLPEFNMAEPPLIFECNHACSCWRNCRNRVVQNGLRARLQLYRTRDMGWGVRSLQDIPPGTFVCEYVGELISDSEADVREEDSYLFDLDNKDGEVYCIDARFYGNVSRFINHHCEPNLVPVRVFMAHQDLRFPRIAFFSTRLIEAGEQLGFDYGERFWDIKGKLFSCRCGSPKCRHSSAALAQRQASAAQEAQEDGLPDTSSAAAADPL", "test": "Radioactivity-based scintillation proximity biochemical assay, GLP", "conditions": "preincubation 5, 15, 45 min", "how_it_was_run": "as §1"}, "[8]": {"biological_target": "T4, GLP (Homo sapiens, UniProt Q9H9B1)", "T4 sequence (Q9H9B1 982-1266)": "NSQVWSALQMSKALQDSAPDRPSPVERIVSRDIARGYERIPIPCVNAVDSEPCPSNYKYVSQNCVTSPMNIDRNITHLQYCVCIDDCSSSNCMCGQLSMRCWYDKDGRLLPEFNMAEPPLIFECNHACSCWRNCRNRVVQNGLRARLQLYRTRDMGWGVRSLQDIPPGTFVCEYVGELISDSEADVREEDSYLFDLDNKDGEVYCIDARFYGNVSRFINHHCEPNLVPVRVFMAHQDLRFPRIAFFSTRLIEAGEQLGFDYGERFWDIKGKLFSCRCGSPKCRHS", "test": "Isothermal titration calorimetry", "type": "binding", "conditions": "ITC"}}, "note": "Entries after “also recorded” stand apart in the source; their conditions may differ."}
{"compound": "C=CC(=O)Nc1nc(NC2CCN(C(C)C)CC2)c2cc(OC)c(OCCCN3CCCC3)cc2n1", "note": "[Compound 1, N-(4-((1-Isopropylpiperidin-4-yl)amino)-6-methoxy-7-(3-(pyrrolidin-1-yl)propoxy)-quinazolin-2-yl)acrylamide]", "values": [{"measurement": "reduction of H3K9me2 level in MDA-MB-231 cells", "setting": "[1]", "value": "slightly lower potency than UNC0642 and compound 9"}, {"measurement": "reduction of H3K9me2 level in K562 cells", "setting": "[2]", "value": "reduced the H3K9me2 level in K562 cells"}]}
{"compound": "C=CC(=O)N(C)c1nc(NC2CCN(C(C)C)CC2)c2cc(OC)c(OCCCN3CCCC3)cc2n1", "note": "[Compound 6, N-(4-((1-Isopropylpiperidin-4-yl)amino)-6-methoxy-7-(3-(pyrrolidin-1-yl)propoxy)-quinazolin-2-yl)-N-methylacrylamide]", "values": [{"measurement": "covalent modification of G9a (MS-based analysis, in words)", "setting": "[3]", "value": "completely lost its ability to covalently modify G9a"}]}
{"compound": "C=CC(=O)Nc1cc(NC2CCN(C(C)C)CC2)c2cc(OC)c(OCCCN3CCCC3)cc2n1", "note": "[Compound 8, N-(4-((1-Isopropylpiperidin-4-yl)amino)-6-methoxy-7-(3-(pyrrolidin-1-yl)propoxy)quinolin-2-yl)acrylamide]", "values": [{"measurement": "reduction of H3K9me2 level in MDA-MB-231 cells", "setting": "[1]", "value": "effectively reduced the H3K9me2 mark in a concentration- and time-dependent manner; also recorded: improved potency compared to UNC0642 and compound 9"}, {"measurement": "rate of G9a adduct formation compared to GLP adduct", "setting": "[3]; mass spectrometry, 0-120 min, 5 μM G9a or GLP, 50 μM compound", "value": "faster than that of the GLP–compound 8 adduct"}, {"measurement": "inhibition of G9a compared to GLP", "setting": "[4]", "value": "more effectively inhibited G9a than GLP at all three time points"}, {"measurement": "inhibitory activity against G9a with preincubation time", "setting": "[4]", "value": "improved inhibitory activity against G9a and GLP with increased preincubation time"}, {"measurement": "inhibition of cell growth in MDA-MB-231 cells", "setting": "[5]", "value": "more effective than compound 1 and UNC0642 in suppressing the growth of MDA-MB-231 cells"}, {"measurement": "inhibition effect against 21 PKMTs and PRMTs", "setting": "[6]", "value": "≤ 50", "unit": "%"}, {"measurement": "inhibitory activity against GLP with preincubation time", "setting": "[7]", "value": "improved inhibitory activity against G9a and GLP with increased preincubation time"}, {"measurement": "reduction of H3K9me2 level in K562 cells", "setting": "[2]", "value": "reduced the H3K9me2 level in K562 cells; also recorded: much better potency compared to compound 1 and slightly better potency compared to UNC0642"}, {"measurement": "fold improved binding affinity to GLP compared to UNC0642", "setting": "[8]", "value": 1.3, "unit": "fold"}]}
{"compound": "CCC(=O)Nc1cc(NC2CCN(C(C)C)CC2)c2cc(OC)c(OCCCN3CCCC3)cc2n1", "note": "[Compound 9, N-(4-((1-Isopropylpiperidin-4-yl)amino)-6-methoxy-7-(3-(pyrrolidin-1-yl)propoxy)quinolin-2-yl)propionamide]", "values": [{"measurement": "reduction of H3K9me2 level in MDA-MB-231 cells", "setting": "[1]", "value": "displayed some cellular potency as a reversible inhibitor but was not as potent as compound 8"}, {"measurement": "covalent modification of G9a (MS-based analysis, in words)", "setting": "[3]", "value": "did not covalently modify G9a"}]}
